These results are taken from ChEMBL document CHEMBL4706727, “Discovery of 2,4-1H-Imidazole Carboxamides as Potent and Selective TAK1 Inhibitors” (ACS Med Chem Lett, 2021).

The subject of one data set is HCT-15. Nature of the data set: Cytotoxicity against TNFalpha-induced human HCT-15 cells assessed as reduction in cell viability preincubated for 2 hrs followed by TNFalpha stimulation and measured after 72 hrs by celltiter-glo assay. Type of data set: functional, cell-based. In general terms: ATP-based viability assays read luminescence as a measure of living cells.

For data set [1], the system named is Tyrosine-protein kinase ABL1 (Homo sapiens), P00519 [H396P]. Kind of data set: Inhibition of human ABL1 H396P mutant (S229 to K512 residues) expressed in mammalian expression system at 10 uM by kinomescan method relative to control. Put shortly:
(§1)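 Single-concentration screen at 10 μM across a 468-kinase KINOMEscan panel (453 human, 403 wild-type kinases). Binding to each kinase was read out as percent inhibition relative to control, with >65% taken as the inhibition cutoff.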

The target of data set [2] is Activated CDC42 kinase 1 (Homo sapiens) (UniProt Q07912). Kind of data set: Inhibition of wild-type human partial length TNK2 (S159 to D474 residues) expressed in bacterial expression system at 10 uM by Kinomescan method relative to control. Summed up: as §1
Activated CDC42 kinase 1 (Homo sapiens), sequence (Q07912 whole entry, looked up, the tested form may be a part): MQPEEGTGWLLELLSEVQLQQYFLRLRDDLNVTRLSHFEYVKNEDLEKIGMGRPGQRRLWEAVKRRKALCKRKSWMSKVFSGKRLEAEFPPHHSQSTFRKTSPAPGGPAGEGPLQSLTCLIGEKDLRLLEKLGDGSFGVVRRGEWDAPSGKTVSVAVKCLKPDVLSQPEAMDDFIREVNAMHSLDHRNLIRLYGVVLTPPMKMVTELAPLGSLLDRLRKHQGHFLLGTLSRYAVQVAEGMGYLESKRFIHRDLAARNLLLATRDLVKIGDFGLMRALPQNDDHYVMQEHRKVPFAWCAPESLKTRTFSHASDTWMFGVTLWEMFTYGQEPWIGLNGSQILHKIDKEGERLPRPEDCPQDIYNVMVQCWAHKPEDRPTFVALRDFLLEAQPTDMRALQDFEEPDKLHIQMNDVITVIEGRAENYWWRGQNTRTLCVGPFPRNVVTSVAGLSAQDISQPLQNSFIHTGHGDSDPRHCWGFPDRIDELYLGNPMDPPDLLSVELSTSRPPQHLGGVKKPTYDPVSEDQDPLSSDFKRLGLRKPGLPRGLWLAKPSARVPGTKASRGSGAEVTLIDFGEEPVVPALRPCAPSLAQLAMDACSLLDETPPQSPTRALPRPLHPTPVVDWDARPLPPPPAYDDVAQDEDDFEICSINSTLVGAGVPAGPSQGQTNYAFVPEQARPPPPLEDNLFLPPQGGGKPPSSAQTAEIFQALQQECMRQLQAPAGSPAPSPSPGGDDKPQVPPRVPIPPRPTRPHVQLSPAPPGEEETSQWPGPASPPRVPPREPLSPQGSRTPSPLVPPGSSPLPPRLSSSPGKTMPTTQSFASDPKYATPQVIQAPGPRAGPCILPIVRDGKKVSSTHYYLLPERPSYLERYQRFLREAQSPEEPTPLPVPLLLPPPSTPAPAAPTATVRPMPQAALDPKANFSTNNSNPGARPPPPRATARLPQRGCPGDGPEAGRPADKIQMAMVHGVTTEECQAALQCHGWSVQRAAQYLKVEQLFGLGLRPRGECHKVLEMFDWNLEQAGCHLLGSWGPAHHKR
A short description of data set [3]: Efflux ratio of apparent permeability across basolateral to apical side over apical to basolateral side in human Caco-2 cells at 2 uM after 2 hrs by LC/MS-MS analysis. Type of data set: ADME, cell-based. (In general: Passage across Caco-2 layers is used to estimate intestinal permeability.)
Data set [4] in a line: Half life in human liver S9 fraction at 1 uM measured up to 60 mins in presence of NADPH by LC-MS analysis. It counts as ADME, subcellular.
The target in data set [5] is Eukaryotic translation initiation factor 2-alpha kinase 1 (Homo sapiens) (UniProt Q9BQI3). Kind of data set: Inhibition of wild-type human partial length EIF2AK1 (Q147 to E603 residues) expressed in mammalian expression system at 10 uM by Kinomescan method relative to control. Summed up: as §1
Eukaryotic translation initiation factor 2-alpha kinase 1 (Homo sapiens), sequence (Q9BQI3 whole entry, the tested form may be a part): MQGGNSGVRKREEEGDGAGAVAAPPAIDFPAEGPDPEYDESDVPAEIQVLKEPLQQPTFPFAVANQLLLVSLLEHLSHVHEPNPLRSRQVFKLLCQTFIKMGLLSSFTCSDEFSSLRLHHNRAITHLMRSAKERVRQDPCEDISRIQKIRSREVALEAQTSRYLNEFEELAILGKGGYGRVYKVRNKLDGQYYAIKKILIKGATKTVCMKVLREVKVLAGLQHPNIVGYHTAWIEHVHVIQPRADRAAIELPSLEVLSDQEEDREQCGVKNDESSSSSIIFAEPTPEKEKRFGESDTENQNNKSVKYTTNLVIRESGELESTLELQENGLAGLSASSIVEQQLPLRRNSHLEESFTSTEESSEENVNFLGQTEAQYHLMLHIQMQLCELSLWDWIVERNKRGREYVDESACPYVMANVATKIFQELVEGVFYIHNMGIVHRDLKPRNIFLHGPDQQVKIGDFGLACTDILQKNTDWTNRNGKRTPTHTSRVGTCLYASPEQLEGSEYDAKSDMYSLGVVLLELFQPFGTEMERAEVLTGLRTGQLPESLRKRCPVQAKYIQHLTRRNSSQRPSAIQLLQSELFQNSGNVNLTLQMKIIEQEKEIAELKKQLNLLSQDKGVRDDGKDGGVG
Data set [6] in a line: Apparent permeability across apical to basolateral side in human Caco-2 cells at 2 uM after 2 hrs by LC/MS-MS analysis. It counts as ADME, cell-based.
The target in data set [7] is Serine/threonine-protein kinase 32A (Homo sapiens) (UniProt Q8WU08). Nature of the data set: Inhibition of wild-type human full-length YANK1 (M1 to L396 residues) expressed in mammalian expression system at 10 uM by Kinomescan method relative to control. Summed up:
as §1

The nature of data set [8]: Apparent permeability across basolateral to apical side in human Caco-2 cells at 2 uM after 2 hrs by LC/MS-MS analysis. Type of data set: ADME, cell-based.
Data set [9] in a line: Half life in CD-1 mouse liver S9 fraction at 1 uM measured up to 60 mins in presence of NADPH by LC-MS analysis. It counts as ADME, subcellular.
Data set [10] is described as follows: Aqueous solubility of compound in pH 7.4 PBS buffer measured after 24 hrs by HPLC-UV analysis. It counts as physicochemical.
Data set [11] can be described thus: Half life in rat liver S9 fraction at 1 uM measured up to 60 mins in presence of NADPH by LC-MS analysis. Type of data set: ADME, subcellular.
For data set [12], the target named is T1, Mitogen-activated protein kinase kinase kinase 7 (Homo sapiens, UniProt O43318).
T1 sequence (O43318 whole entry): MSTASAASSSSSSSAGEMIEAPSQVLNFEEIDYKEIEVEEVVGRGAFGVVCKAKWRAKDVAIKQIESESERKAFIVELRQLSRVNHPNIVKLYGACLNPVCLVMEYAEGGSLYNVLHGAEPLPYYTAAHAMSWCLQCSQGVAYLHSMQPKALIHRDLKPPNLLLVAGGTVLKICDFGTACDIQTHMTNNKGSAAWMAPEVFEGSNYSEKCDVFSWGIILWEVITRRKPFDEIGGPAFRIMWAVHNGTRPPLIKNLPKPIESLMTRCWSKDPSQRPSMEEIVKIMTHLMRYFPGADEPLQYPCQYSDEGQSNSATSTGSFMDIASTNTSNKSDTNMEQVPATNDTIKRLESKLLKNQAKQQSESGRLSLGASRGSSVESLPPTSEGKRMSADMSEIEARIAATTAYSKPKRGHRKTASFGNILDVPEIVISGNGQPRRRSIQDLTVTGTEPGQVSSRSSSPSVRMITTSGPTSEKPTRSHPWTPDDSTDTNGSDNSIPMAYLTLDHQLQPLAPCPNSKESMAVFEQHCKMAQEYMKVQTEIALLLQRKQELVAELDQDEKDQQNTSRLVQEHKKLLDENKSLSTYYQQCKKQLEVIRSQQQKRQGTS
Nature of the data set: Binding affinity to wild-type human partial length TAK1 (M1 to Q303 residues) expressed in mammalian expression system by Kinomescan method. Summed up: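 Dissociation constant for TAK1 binding measured on the KdELECT platform.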

For orientation: EC50 means the concentration giving half of the maximal effect. Usually inhibition stands for the share of the control response that was lost under treatment. A lower inhibition goes with a response near the control. By efflux ratio is commonly meant the permeability from basolateral to apical divided by that in the opposite direction, in the common usage. As a reminder, the half-life is the time needed for the level to fall by half in the phase considered. In general, Papp A→B refers to how fast a substance crosses the layer from the apical side. What is called Papp B→A is the apparent permeability from the basolateral to the apical side of a cell layer. For orientation: solubility means how much of the substance goes into solution per volume. As usually defined, the Kd is the equilibrium constant for the complex coming apart. A low value points to tighter binding.

The structures appear in SMILES notation. In brackets after ≈: the same amount, converted by molar mass. A value given as a limit tells only on which side of the number the result lay.

Serine/threonine-protein kinase 32A (Homo sapiens), sequence (Q8WU08 whole entry, the tested form may be a part): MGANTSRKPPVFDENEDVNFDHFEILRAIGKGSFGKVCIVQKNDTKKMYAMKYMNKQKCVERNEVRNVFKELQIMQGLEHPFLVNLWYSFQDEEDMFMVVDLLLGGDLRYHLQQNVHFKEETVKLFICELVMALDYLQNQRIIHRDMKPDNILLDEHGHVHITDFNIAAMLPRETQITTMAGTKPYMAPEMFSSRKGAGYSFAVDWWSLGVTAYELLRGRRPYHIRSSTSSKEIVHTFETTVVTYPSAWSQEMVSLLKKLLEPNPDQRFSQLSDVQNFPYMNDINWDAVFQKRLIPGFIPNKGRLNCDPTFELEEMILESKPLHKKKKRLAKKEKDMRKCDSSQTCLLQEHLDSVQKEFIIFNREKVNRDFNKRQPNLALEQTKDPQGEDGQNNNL

Regarding `COc1cc(O)c2c(c1)/C=C/C[C@H](O)[C@H](O)C(=O)/C=C\C[C@H](C)OC2=O`, the EC50 in the data set on HCT-15 came to 0.002 µM.
For `CNC(=O)CN(Cc1ccccc1OC(F)F)C(=O)c1c[nH]c(C(=O)N2CCCC2)n1`, the inhibition in data set [1], in [2], in data set [5] and in [7] was above 65% each time. Besides, the efflux ratio at 2 h, 2 µM in data set [3] came out at 20. Moreover, the half-life at 1 µM in [4], in [9] and in data set [11] was above 2 h in each case. For the same compound, the apical-to-basolateral permeability (Papp A→B) at 2 h, 2 µM in data set [6] is 1 ×10⁻⁶ cm/s. Besides, the Papp B→A at 2 h, 2 µM in data set [8] is 20 ×10⁻⁶ cm/s. Further, the solubility at 24 h in data set [10] came out at 30 µM (≈ 13.1 µg/mL). The Kd in data set [12] stood at 0.055 µM.
